# Reference: ChEMBL document CHEMBL1155041, “Discovery of N-(2-aminophenyl)-4-[(4-pyridin-3-ylpyrimidin-2-ylamino)methyl]benzamide (MGCD0103), an orally active histone deacetylase inhibitor” (J Med Chem, 2008)
# Where a name gives a salt, the structure may show the parent alone. Active and inactive are the calls of the source. The rule behind the calls is not given here.
# Columns and labels:
# HCT-116 [1] = experiment: Induction of apoptosis in HCT116 cells at 1 uM; format: functional, cell-based; details: Homo sapiens
# Method in brief: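 Apoptosis was measured in HCT116 cells with a cell-death detection ELISA (nucleosome release), read at 405 nm with a 490 nm reference. Scored positive/negative at 1 µM.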
# SW48 [2] = experiment: Antitumor activity against human SW48 cells xenografted in CD1 nude mouse at 60 mg/kg/day, po; format: functional; details: read-out: TGI
# Method in brief: (§1)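 Tumors were started from about 2 million cells injected sc into the flank of female CD-1 nude mice aged 8-10 weeks, then serially passaged at least three times. About 30 mg fragments were implanted sc under anesthesia. Dosing was oral, daily, as a solution in PBS acidified with 0.1 N HCl. Tumor volume and body weight were measured three times weekly for ≥2 weeks, with 6-8 animals per group and Student's t-test.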
# SW48 [3] = experiment: Antitumor activity against human SW48 cells xenografted in CD1 nude mouse at 90 mg/kg/day, po; format: functional; details: read-out: TGI; method in brief: as §1
# SW48 [4] = experiment: Antitumor activity against human SW48 cells xenografted in CD1 nude mouse at 120 mg/kg/day, po; format: functional; details: read-out: TGI; method in brief: as §1
# Histone deacetylase 11 = biological target: T1, Histone deacetylase 11 (Homo sapiens, UniProt Q96DB2); experiment: Inhibition of human recombinant HDAC11 homogeneous fluorescence release assay
# T1 sequence (Q96DB2 whole entry): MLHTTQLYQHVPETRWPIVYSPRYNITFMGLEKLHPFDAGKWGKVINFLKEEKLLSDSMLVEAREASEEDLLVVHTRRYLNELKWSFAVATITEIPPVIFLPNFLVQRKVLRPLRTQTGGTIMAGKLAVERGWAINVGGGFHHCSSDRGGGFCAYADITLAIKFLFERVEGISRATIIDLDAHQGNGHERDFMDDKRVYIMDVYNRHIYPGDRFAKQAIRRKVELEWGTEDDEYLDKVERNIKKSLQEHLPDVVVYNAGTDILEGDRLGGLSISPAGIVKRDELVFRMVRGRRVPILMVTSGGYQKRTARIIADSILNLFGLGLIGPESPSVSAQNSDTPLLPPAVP
# Method in brief: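 Boc-Lys(ε-Ac)-AMC substrate then added at 37 °C, with isotype-specific substrate level and time. Trypsin 20 min at RT releases fluorophore, read ex 360/em 470 nm. IC50 from dose-response curves, 6-21 independent experiments.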
# HCT-116 [5] = experiment: Antiproliferative activity against human HCT116 cells after 72 hrs by MTT assay; details: HCT-116, 72 h
# A549 [6] = experiment: Antiproliferative activity against human A549 cells after 72 hrs by MTT assay; details: A549, 72 h
# DU-145 [7] = experiment: Antiproliferative activity against human Du145 cells after 72 hrs by MTT assay; format: functional, cell-based; details: DU-145, 72 h
# Method in brief: (§2)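 Cells (HMEC from a commercial source, others from ATCC) cultured per vendor instructions, exposed to a range of concentrations for 72 h at 37 °C, 5% CO2. MTT at 0.5 mg/mL final for 4 h, then DMF/SDS solubilization overnight, absorbance at 570 nm with 630 nm reference. OD converted to cell number via a growth curve. IC50 is the concentration giving 50% of DMSO-control cell number. At least three independent experiments.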
# HMEC = experiment: Antiproliferative activity against HMEC after 72 hrs by MTT assay; format: functional, cell-based; details: Homo sapiens; method in brief: as §2
# T-24 = experiment: Induction of H3 histone acetylation in human T24 cells relative to MS275; format: functional, cell-based
# Method in brief: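 Histones were acid-extracted (H2SO4, then acetone precipitation) from treated cells. In the ELISA, 2 µg of histones went onto anti-histone-coated plates and were probed with anti-acetyl-H3 (1:1000). Signal was normalized to total H3 measured on 0.5 µg with anti-H3.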
# HCT-116 [8] = experiment: Induction of p21cip/waf1 protein expression in human HCT116 cells relative to MS275; format: functional, cell-based
# HCT-116 [9] = experiment: Cell cycle arrest in human HCT116 cells assessed as accumulation at G2/M phase; format: functional, cell-based
# Method in brief: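 Cells treated for 16 h, fixed in 70% ethanol at -20 °C, RNase-treated and stained with propidium iodide (50 µg/mL). DNA content measured by flow cytometry to score G2/M accumulation. EC50 derived.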
# [10] = Half life in CD1 mouse at 2.5 to 15 mg/kg, iv; format: ADME, organism-based; parameters: dose 2.5-15 mg/kg, route intravenous; details: in vivo
# Method in brief: (§3)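 Female CD-1 mice, female Sprague-Dawley rats and male beagle dogs were dosed iv or orally. Vehicles: mice, 0.05-0.1 N HCl in saline for both routes. Rats, 0.02-0.1 N HCl in saline iv; for po, HCl/saline with 0.5% HPMC and 0.01% Tween-80, or 0.5% CMC in 50 mM acetate pH 4.0. Dogs, HCl/saline with 40% PEG400 iv; for po, HCl/saline ±PEG400 or 0.5% hydroxyethylcellulose in pH 4.0 acetate. Plasma was collected over time and analyzed by LC-MS/MS.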
# Mus musculus [11] = experiment: Volume of distribution in CD1 mouse at 2.5 to 15 mg/kg, iv and po; format: ADME, organism-based; parameters: dose 2.5-15 mg/kg, route oral; details: in vivo; method in brief: as §3
# [12] = Tmax in CD1 mouse at 2.5 to 15 mg/kg, po; format: ADME, organism-based; parameters: dose 2.5-15 mg/kg, route oral; details: in vivo; method in brief: as §3
# Mus musculus [13] = experiment: Cmax in CD1 mouse at 2.5 to 15 mg/kg, po; format: ADME, organism-based; parameters: dose 2.5-15 mg/kg, route oral; details: in vivo; method in brief: as §3
# [14] = Oral bioavailability in CD1 mouse at 2.5 to 15 mg/kg; format: ADME, organism-based; details: in vivo
# Method in brief: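 Female CD-1 mice dosed iv 2.5-15 mg/kg and orally 2.5-15 mg/kg. Both routes used 0.05-0.1 N HCl in saline. Plasma collected at various time points and analysed by HPLC-MS/MS. Bioavailability taken from oral versus iv exposure.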
# [15] = Half life in Sprague-Dawley rat at 2.5 to 5 mg/kg, iv; format: ADME, organism-based; parameters: dose 2.5-5 mg/kg, route intravenous; details: in vivo; method in brief: as §3
# [16] = Clearance in Sprague-Dawley rat at 2.5 to 5 mg/kg, iv and 2.5 to 50 mg/kg, po; format: ADME, organism-based; details: in vivo; method in brief: as §3
# [17] = Volume of distribution at steady state in Sprague-Dawley rat at 2.5 to 5 mg/kg, iv and 2.5 to 50 mg/kg, po; format: ADME, organism-based; details: in vivo, read-out: Vdss; method in brief: as §3
# [18] = Tmax in Sprague-Dawley rat at 2.5 to 50 mg/kg, po; format: ADME, organism-based; parameters: dose 2.5-50 mg/kg, route oral; details: in vivo; method in brief: as §3
# Rattus norvegicus = experiment: Cmax in Sprague-Dawley rat at 2.5 to 50 mg/kg, po; format: ADME, organism-based; parameters: dose 2.5-50 mg/kg, route oral; details: in vivo; method in brief: as §3
# [19] = Oral bioavailability in Sprague-Dawley rat at 2.5 to 50 mg/kg; format: ADME, organism-based; details: in vivo
# Method in brief: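 Female Sprague-Dawley rats dosed iv 2.5-5 mg/kg in 0.02-0.1 N HCl/saline. Oral doses of 2.5-50 mg/kg were given either in 0.02-0.1 N HCl/saline with 0.5% HPMC and 0.01% Tween-80, or in 0.5% CMC in 50 mM acetate pH 4.0. Plasma sampled at various time points and analysed by HPLC-MS/MS.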
# [20] = Half life in Beagle dog at 10 mg/kg, iv; format: ADME, organism-based, Canis lupus familiaris; parameters: dose 10 mg/kg, route intravenous; details: in vivo; method in brief: as §3
# [21] = Clearance in Beagle dog at 10 mg/kg, iv and 7 to 30 mg/kg, po; format: ADME, organism-based, Canis lupus familiaris; details: in vivo; method in brief: as §3
# [22] = Volume of distribution at steady state in Beagle dog at 10 mg/kg, iv and 7 to 30 mg/kg, po; format: ADME, organism-based, Canis lupus familiaris; details: in vivo, read-out: Vdss; method in brief: as §3
# [23] = Tmax in Beagle dog at 7 to 30 mg/kg, po; format: ADME, organism-based, Canis lupus familiaris; parameters: dose 7-30 mg/kg, route oral; details: in vivo; method in brief: as §3
# Canis familiaris = experiment: Cmax in Beagle dog at 7 to 30 mg/kg, po; format: ADME, organism-based, Canis lupus familiaris; parameters: dose 7-30 mg/kg, route oral; details: in vivo; method in brief: as §3
# [24] = Oral bioavailability in Beagle dog at 7 to 30 mg/kg; format: ADME, organism-based, Canis lupus familiaris; details: in vivo; method in brief: as §3
# A-431 [25] = experiment: Antitumor activity against human A431 cells xenografted in CD1 nude mouse at 60 mg/kg/day, po; format: functional; details: read-out: TGI; method in brief: as §1
# A-431 [26] = experiment: Antitumor activity against human A431 cells xenografted in CD1 nude mouse at 90 mg/kg/day, po; format: functional; details: read-out: TGI; method in brief: as §1
# A549 [27] = experiment: Antitumor activity against human A549 cells xenografted in CD1 nude mouse at 40 mg/kg/day, po; format: functional; details: read-out: TGI; method in brief: as §1
# A549 [28] = experiment: Antitumor activity against human A549 cells xenografted in CD1 nude mouse at 60 mg/kg/day, po; format: functional; details: read-out: TGI; method in brief: as §1
# DU-145 [29] = experiment: Antitumor activity against human DU145 cells xenografted in CD1 nude mouse at 40 mg/kg/day, po; format: functional; details: read-out: TGI; method in brief: as §1
# DU-145 [30] = experiment: Antitumor activity against human DU145 cells xenografted in CD1 nude mouse at 70 mg/kg/day, po; format: functional; details: read-out: TGI; method in brief: as §1
# DU-145 [31] = experiment: Antitumor activity against human DU145 cells xenografted in CD1 nude mouse at 80 mg/kg; format: functional; details: read-out: TGI; method in brief: as §1
structure (smiles),measurement,setting,value
Nc1ccccc1NC(=O)c1ccc(CNc2nccc(-c3cccnc3)n2)cc1,Activity,HCT-116 [1],Active
Nc1ccccc1NC(=O)c1ccc(CNc2nccc(-c3cccnc3)n2)cc1 [MOCETINOSTAT DIHYDROBROMIDE],inhibition in vivo at 60 mg/kg/day,SW48 [2],64%
same,inhibition in vivo at 90 mg/kg/day,SW48 [3],70%
same,inhibition in vivo at 120 mg/kg/day,SW48 [4],93%
Nc1ccccc1NC(=O)c1ccc(CNc2nccc(-c3cccnc3)n2)cc1 [MOCETINOSTAT],IC50,Histone deacetylase 11,590 nM
same,IC50,HCT-116 [5],290 nM
same,IC50,A549 [6],900 nM
same,IC50,DU-145 [7],670 nM
same,IC50,HMEC,20000 nM
same,EC50,T-24,1380 nM
same,EC50,HCT-116 [8],450 nM
same,EC50,HCT-116 [9],< 1000 nM
same,half-life,[10],36 min
same,Vdss,Mus musculus [11],0.35 L/kg
same,Tmax,[12],15 min
same,Cmax normalised,Mus musculus [13],0.086 µM/mg/kg
same,bioavailability,[14],12%
same,half-life,[15],42 min
same,clearance,[16],28.3 mL/min/kg
same,Vd,[17],0.91 L/kg
same,Tmax,[18],35.4 min
same,Cmax normalised,Rattus norvegicus,0.3 µM/mg/kg
same,bioavailability,[19],47%
same,half-life,[20],78 min
same,clearance,[21],33.3 mL/min/kg
same,Vd,[22],0.8 L/kg
same,Tmax,[23],17.4 min
same,Cmax normalised,Canis familiaris,0.0029 µM/mg/kg
same,bioavailability,[24],1%
same,inhibition in vivo at 60 mg/kg/day,A-431 [25],30%
same,inhibition in vivo at 90 mg/kg/day,A-431 [26],64%
same,inhibition in vivo at 40 mg/kg/day,A549 [27],56%
same,inhibition in vivo at 60 mg/kg/day,A549 [28],73%
same,inhibition in vivo at 40 mg/kg/day,DU-145 [29],4%
same,inhibition in vivo at 70 mg/kg/day,DU-145 [30],47%
same,inhibition in vivo at 80 mg/kg,DU-145 [31],82%
